Experimental data pooled from the literature.
Compare with care: the assays were run in different laboratories. ≈ marks a conversion by molar mass, not a printed value.

| Compound | tested on | assay | system | conditions | measurement | result |
| --- | --- | --- | --- | --- | --- | --- |
| CN[C@H](CC(C)C)C(=O)N[C@H]1C(=O)N[C@@H](CC(N)=O)C(=O)N[C@H]2C(=O)N[C@H]3C(=O)N[C@H](C(=O)N[C@H](C(=O)O)c4cc(O)cc(O)c4-c4cc3ccc4O)[C@H](O)c3ccc(c(Cl)c3)Oc3cc2cc(c3O[C@@H]2O[C@H](CO)[C@@H](O)[C@H](O)[C@H]2O[C@H]2C[C@](C)(N)[C@H](O)[C@H](C)O2)Oc2ccc(cc2Cl)[C@H]1O | Enterococcus | microbial growth, broth dilution | VRE |  | MIC | > 64 mg/L |
| CC[C@H](C)C[C@H](C)CCCCCCCCC(=O)N[C@H]1C[C@@H](O)[C@@H](NCCN)NC(=O)[C@@H]2[C@@H](O)CCN2C(=O)[C@H]([C@H](O)CCN)NC(=O)[C@H]([C@H](O)[C@@H](O)c2ccc(O)cc2)NC(=O)[C@@H]2C[C@@H](O)CN2C(=O)[C@H]([C@@H](C)O)NC1=O | Pichia kudriavzevii | microbial killing, broth dilution | ATCC14243 | 48 h | MFC | 4 mg/L (≈ 3.66 µM) |
| NC(=O)c1nc(F)c[nH]c1=O | Influenza A virus | viral replication, inhibitor | MDCK, H1N1 WSN |  | EC50 | 1.57 µM |
| CCN(CC)CCCC(C)Nc1ccnc2cc(Cl)ccc12 (stereo not shown) | Plasmodium knowlesi | parasite growth, SYBR Green |  |  | IC50 | 0.0195 µM |
| O=c1[nH]cc(F)c(=O)[nH]1 | Influenza A virus | viral replication, inhibitor, ELISA | MDCK, H1N1 | 24 h | IC50 | 50.4 µM |
| COC(=O)OCOc1c2n(ccc1=O)N([C@@H]1c3ccccc3SCc3c1ccc(F)c3F)[C@@H]1COCCN1C2=O | Influenza A virus | viral replication, inhibitor | H1N1 PR/8 |  | EC50 | 0.00757 µM |
| C[C@@H]1C[C@@H]([C@H](O)CC2CC(=O)NC(=O)C2)C(=O)[C@@H](C)C1 | Fusarium solani | microbial growth, broth dilution |  |  | MIC | 12 mg/L (≈ 42.7 µM) |
| Nc1ncn([C@@H]2O[C@H](CO)[C@@H](O)[C@H]2O)c(=O)n1 | Influenza A virus | viral replication, inhibitor, ELISA | MDCK, H1N1 | 24 h | IC50 | 3.42 µM |
| O=c1c2ccccc2[se]n1-c1ccccc1 | Influenza A virus | viral replication | Vero, H1N1 | 48 h | IC50 | 1.57 µM |
| NC(=O)c1ncn([C@@H]2O[C@H](CO)[C@@H](O)[C@H]2O)n1 | Influenza A virus | viral replication, inhibitor, ELISA | MDCK, H1N1 | 24 h | IC50 | 3.44 µM |
| N.N.[Cl][Pt][Cl] | SU-DHL-8 | cell growth or viability, ATP luminescence |  | 10 µM, 72 h | inhibition | 100% |
| Sc1ncnc2nc[nH]c12 | Influenza A virus | viral replication, inhibitor, ELISA | MDCK, H1N1 | 24 h | IC50 | 11.3 µM |
| N=C(CC(O)c1cc2c(F)cc(F)cc2c2cc(C(F)(F)F)ccc12)Nc1cccc(F)c1 (stereo not shown) | Plasmodium knowlesi | parasite growth, SYBR Green |  |  | IC50 | 0.0064 µM |
